From ChEMBL document CHEMBL4513216, “Probing the Open Global Health Chemical Diversity Library for Multistage-Active Starting Points for Next-Generation Antimalarials” (ACS Infect Dis, 2020)

Experiment: Toxicity liver stage against HepG2, at 10uM
Assay type: cell-based
Set-up: test concentration 10 uM, cell line HepG2-A16-CD81EGFP
Settings: human, HepG2-A16-CD81EGFP cells; read-out: INHIBITION
Summary of the method: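 Uninfected HepG2-A16-CD81EGFP cells, 3 × 10^3 per well, 1536-well, plated on prespotted compound at 10 μM final, parasite-free screening media added to match infected plates; puromycin 10 μM positive, DMSO 0.5% negative; run in parallel with 48 h PbLuc assay at 37 °C, 5% CO2; viability by CellTiter-Glo luminescence, normalized to controls.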

COc1ccc(CC(C)Nc2cccc(SC)c2)cc1 (configuration not stated)
cytotoxicity at 10 µM: 11.6%

Cn1c2ccccc2c2ncn(CCCN3CCOCC3)c(=O)c21
cytotoxicity at 10 µM: 18.3%

CC(=O)c1ccc(C(=O)NCCCOC(C)c2ccccc2)s1 (configuration not stated)
cytotoxicity at 10 µM: -14.1%

Cc1ccc2c(c1)nc1n2[C@@H](CNC(=O)c2cncnc2)COC1
cytotoxicity at 10 µM: 5.6%

Cc1ccc(-c2cn3c(n2)CO[C@@H](CNCc2cnn(C)c2)C3)cc1
cytotoxicity at 10 µM: -1.23%

COCCN1CC(O)CN(C(=O)c2ccc(SC)cc2)CC1=O (configuration not stated)
cytotoxicity at 10 µM: -0.53%

CC(C)COC(=O)N1CC(=O)N(CCCc2ccccc2)CC(O)C1 (configuration not stated)
cytotoxicity at 10 µM: 0.853%

COCCNC(=O)CCN1C(=O)CC2(CCCC2)C1=O
cytotoxicity at 10 µM: 2.34%

COc1ccc(-c2n[nH]c(C)c2CC(=O)NCCN2CCOCC2)cc1
cytotoxicity at 10 µM: -13.4%

CCCc1cc(=O)n(CC(=O)NC(C)C)c(-n2nc(C)cc2C)n1
cytotoxicity at 10 µM: 2.74%

CC(C)(C)c1csc(CN2CCN(S(=O)(=O)c3cccnc3)CC2)n1
cytotoxicity at 10 µM: 3.21%

CS(=O)(=O)N1CCOC2(CCN(c3ncccn3)CC2)c2ccccc21
cytotoxicity at 10 µM: -1.52%

CCC(CC)CN1C[C@@H]2OCCN(Cc3cnn(C)c3)[C@@H]2C1
cytotoxicity at 10 µM: -144%

O=C(NCC1CC1)C1CN(C(=O)c2cnccn2)CC12CCOCC2 (configuration not stated)
cytotoxicity at 10 µM: 8.27%

c1ccc(N2CCCC3(CCN(Cc4nccs4)C3)C2)nc1 (configuration not stated)
cytotoxicity at 10 µM: 6.94%

CS(=O)(=O)Nc1cnn(Cc2cccc(Cl)c2)c1
cytotoxicity at 10 µM: -2.44%

Cc1nc(NC2CC2)c2c(n1)c(C)nn2C
cytotoxicity at 10 µM: -3.79%

COc1ccc(CNc2cc3[nH]c(O)nc3cc2C)cc1
cytotoxicity at 10 µM: 18.1%

CCN(CC)C(=O)c1ccn(COc2ccccc2)n1
cytotoxicity at 10 µM: -0.911%

Cc1nccnc1C1CCN(C(=O)C(C)C)CC1
cytotoxicity at 10 µM: 3.25%

CC(C)N1CCOC(c2cc(CCO)[nH]n2)C1 (configuration not stated)
cytotoxicity at 10 µM: 1.47%

Cn1nccc1C(=O)N1Cc2ccccc2OC2(CCOCC2)C1
cytotoxicity at 10 µM: -24.7%

CC(=O)N1CCN(c2cc(C3CN(C(C)=O)CCO3)nc(C)n2)CC1 (configuration not stated)
cytotoxicity at 10 µM: -22.8%

COc1ccc(-c2cccc(CC3(C(=O)O)CCOCC3)c2)cc1
cytotoxicity at 10 µM: -34.3%

NC(=O)C1(CCCc2ccccn2)CCCN(Cc2ncc[nH]2)C1 (configuration not stated)
cytotoxicity at 10 µM: -0.00173%

CNC(=O)c1ccc(C2CN(C(=O)c3cnn(C)c3)CCO2)nc1 (configuration not stated)
cytotoxicity at 10 µM: -24.2%

O=C(Cn1cccnc1=O)NC(Cc1ccsc1)c1nccs1 (configuration not stated)
cytotoxicity at 10 µM: -4.44%

Cc1n[nH]c(C)c1NC(=O)CCc1cccc(C2CCCN(C)C2)n1 (configuration not stated)
cytotoxicity at 10 µM: -6.19%

O=C(C1CCC1)N1CCCC(c2cccc(-n3ccnc3)n2)C1 (configuration not stated)
cytotoxicity at 10 µM: -1.28%

CCN1CCN(Cc2c(-c3ccco3)[nH]c3ncccc23)CC1
cytotoxicity at 10 µM: -5.91%

Cc1ncsc1-c1nnc(C2CCN(Cc3ccccc3Cl)CC2)o1
cytotoxicity at 10 µM: -6.86%

CN1CCC2(CC1)Cc1ccccc1CN(C(=O)CN)C2
cytotoxicity at 10 µM: -1.63%

COc1ccc(SC(C)C(=O)N2CCC(NC(=O)C3CC3)CC2)cc1 (configuration not stated)
cytotoxicity at 10 µM: -9.11%

CC(C(=O)N(C)Cc1ccc(Br)o1)n1cncn1 (configuration not stated)
cytotoxicity at 10 µM: 5.87%

CNC(=O)C(CC(C)C)NC(=O)c1cccc(-c2nc(C)cs2)c1 (configuration not stated)
cytotoxicity at 10 µM: 14.5%

O=C(NCCO)Nc1c(F)cccc1Oc1ccccc1
cytotoxicity at 10 µM: 1.36%

CC(=O)NCCC(=O)NC(C)c1sc(-c2ccccc2F)nc1C (configuration not stated)
cytotoxicity at 10 µM: 7.92%

CCCc1nc(CN(C)CCOc2ccccc2)cs1
cytotoxicity at 10 µM: -8.53%

Cc1c(NC(C)C(C)C)cccc1C(=O)NCc1cnn(C)c1 (configuration not stated)
cytotoxicity at 10 µM: 27%

COc1c(C(=O)NCC(C)Sc2ccccc2)c(C)nn1C (configuration not stated)
cytotoxicity at 10 µM: 12.1%

Cc1cnn(C2CN(CC(O)c3ccccc3)C2)c1 (configuration not stated)
cytotoxicity at 10 µM: -2.55%

CC(C)c1ncncc1C(=O)NCCN1CCCC1
cytotoxicity at 10 µM: -9.91%

CCN(Cc1ccco1)C(=O)NCC(c1cccs1)N(C)C (configuration not stated)
cytotoxicity at 10 µM: 16.3%

CCc1nc(CSC2CCCN(c3cnn(C)c3)C2=O)cs1 (configuration not stated)
cytotoxicity at 10 µM: 14.1%

O=C(NCc1cscn1)NC1CCN(c2ncccc2Cl)C1 (configuration not stated)
cytotoxicity at 10 µM: -1.24%

Cc1ccc(CCc2nc(C3CCOC3)no2)o1 (configuration not stated)
cytotoxicity at 10 µM: 3.04%

CCC(C)NC(=O)Nc1ccc(CN2CCOC2=O)cc1 (configuration not stated)
cytotoxicity at 10 µM: 10.5%

COc1ccc(NC(C)C(=O)N2CCN(c3ncccn3)CC2)cn1 (configuration not stated)
cytotoxicity at 10 µM: -4.71%

Cc1ccc(N2CCC3(CC2)CC(OCC(=O)N(C)C)CO3)nn1 (configuration not stated)
cytotoxicity at 10 µM: -7.59%

O=C1CN(CC2CC2)Cc2nc(NCc3ccccc3)sc21
cytotoxicity at 10 µM: -12.3%

CNc1nccc(-c2cn(C)nc2C)n1
cytotoxicity at 10 µM: -6.59%

CC(C)N(Cc1nc(-c2cccs2)no1)CC1CCC(=O)N1 (configuration not stated)
cytotoxicity at 10 µM: -0.475%

Cc1ccc(CN2CCN(C(=O)CCc3nc(Cl)n[nH]3)CC2=O)cc1
cytotoxicity at 10 µM: -0.903%

O=C(N1CCOCC1)N1CCC(Nc2ccncn2)CC1
cytotoxicity at 10 µM: -57%

Cc1cc(C)n(CC(C)Nc2ncnc3c2CCNC3)n1 (configuration not stated)
cytotoxicity at 10 µM: 3.37%

COc1c(F)cc(CN2CCCC3(CC2)CNC(=O)O3)cc1Cl (configuration not stated)
cytotoxicity at 10 µM: 0.465%

CSCC(=O)N1CCCC(CCC(=O)N(C)CCc2ccccn2)C1 (configuration not stated)
cytotoxicity at 10 µM: -3.09%

Cc1cc(C)n(C2CN(C(=O)Cn3c(C)cc(=O)c4ccccc43)C2)n1
cytotoxicity at 10 µM: -5.56%

O=C1[C@@H]2CN(c3ncnc4sccc34)C[C@]2(C(=O)O)CN1CC1CC1
cytotoxicity at 10 µM: 0.977%

Cn1cc(CN2CCC[C@]3(C(=O)O)CN(c4cnccn4)CC[C@@H]23)cn1
cytotoxicity at 10 µM: -0.226%

COc1ccc(-c2ccnc(N)c2)c(C)c1
cytotoxicity at 10 µM: 6.63%

CCn1cc(CN2CCCCC2CCn2ccnc2C)cc1C#N (configuration not stated)
cytotoxicity at 10 µM: -3.09%

CCc1nccn1CCC(=O)N1CCCC1c1ccc(F)cc1 (configuration not stated)
cytotoxicity at 10 µM: 1.58%

Cc1ccc(NC(=O)[C@@H]2C[C@H](C(=O)O)CN(Cc3sccc3C)C2)cn1
cytotoxicity at 10 µM: 11%

Cc1ncsc1C(=O)N1CCCC(CO)(CC2CC2)C1 (configuration not stated)
cytotoxicity at 10 µM: -1.5%

CCc1ccc(C2c3nc[nH]c3CCN2Cc2nccn2CC)nc1 (configuration not stated)
cytotoxicity at 10 µM: -0.123%

CN(CCO)Cc1nnc(C2CCN(C(=O)c3ccccn3)CC2)n1C
cytotoxicity at 10 µM: 0.5%

CC(C)=CCC1(CO)CCCN(Cc2cnc(N3CCOCC3)nc2)C1 (configuration not stated)
cytotoxicity at 10 µM: -2.6%

CC(=O)NCCNc1cc(C)nc2cc(C)nn12
cytotoxicity at 10 µM: -6.91%

O=C(c1ncc(F)cc1F)N1CCC(c2ncc[nH]2)CC1
cytotoxicity at 10 µM: -3.73%

O=C(Cc1n[nH]c(-c2cncc(Br)c2)n1)NCc1ccncc1
cytotoxicity at 10 µM: -6.3%

Cc1nc(N(C)CCN(C)C)c2cnn(C)c2n1
cytotoxicity at 10 µM: 4.63%

CCCN1CCN(C(=O)Cc2cccnc2)[C@H]2CS(=O)(=O)C[C@H]21
cytotoxicity at 10 µM: -8.26%

CCC(NC1CSCCSC1)c1ccc(S(C)(=O)=O)cc1 (configuration not stated)
cytotoxicity at 10 µM: -8.06%

COCCN(C)CC(=O)N1CCCC2(CCC(=O)N(CC3CC3)C2)C1 (configuration not stated)
cytotoxicity at 10 µM: 0.502%

COCc1noc(Cn2ccc3ncccc3c2=O)n1
cytotoxicity at 10 µM: 1.56%

CNCc1cc(F)ccc1Oc1ccc(F)cc1
cytotoxicity at 10 µM: -1%

Cc1noc(C(C)C)c1C(=O)NCc1ccc(N(C)C)c(F)c1
cytotoxicity at 10 µM: 1.17%

COC(=O)C(NC(=O)C1CCCC1)c1cc(F)ccc1F (configuration not stated)
cytotoxicity at 10 µM: 5.67%

Cc1cc(C)c(CNC(=O)NCC(O)c2ccc(Cl)cc2)c(=O)[nH]1 (configuration not stated)
cytotoxicity at 10 µM: -7.03%

Cc1cc(C)c(CNC(=O)NCc2cc(F)cc(F)c2)c(=O)[nH]1
cytotoxicity at 10 µM: -4.98%

CC(C)(C)c1ncc(C(=O)NCCNC(=O)c2ccc(O)cc2)s1
cytotoxicity at 10 µM: 45.3%

CN(C)c1cc(C(=O)N2CCCN(Cc3nccn3C)CC2)ccn1
cytotoxicity at 10 µM: -1.56%

COc1ccccc1C(NCc1ccc(SC)cc1)c1nccn1C (configuration not stated)
cytotoxicity at 10 µM: -11.6%

O=C(CCCNc1ncccn1)Nc1cc(C(F)(F)F)c[nH]c1=O
cytotoxicity at 10 µM: -1.34%

Cc1nccc(C(=O)N2CCCN(Cc3nccn3C(C)C)CC2)n1
cytotoxicity at 10 µM: -10.2%

Cc1nc(C)n(C2CCCN(C(=O)c3cc(C4CC4)on3)C2)n1 (configuration not stated)
cytotoxicity at 10 µM: -3.87%

Cc1nc(C)n(CC2CCCN2CC(=O)Nc2c(C)n[nH]c2C)n1 (configuration not stated)
cytotoxicity at 10 µM: -7.66%

N#Cc1cccnc1N1CCCN(C(=O)CCn2cccn2)CC1
cytotoxicity at 10 µM: 2.81%

COc1cccc(CNCc2ccc(NC(=O)NC(C)C)cc2)c1
cytotoxicity at 10 µM: -11.1%

Cc1ccc(CNC(=O)Cc2c(C)nc3c(c2C)c(=O)[nH]n3C)cc1
cytotoxicity at 10 µM: -8.6%

CCc1nnsc1C(=O)N1CCCN(Cc2ccc(C)cc2)CC1
cytotoxicity at 10 µM: -4.28%

CN(C)Cc1nc(C(C)(C)NC(=O)C2CC(=O)N(CC3CC3)C2)no1 (configuration not stated)
cytotoxicity at 10 µM: -5.9%

CCOc1cc(C)nc(N2CCN(C(=O)c3ccnn3C)CC2)n1
cytotoxicity at 10 µM: -4.37%

Cc1ccc(NC(=O)C2CSCN2C(=O)c2cnn(C)c2)c(C)c1 (configuration not stated)
cytotoxicity at 10 µM: -3.97%

CCOC(=O)NC(C(=O)NCc1ccc(N2CCCCC2)nc1)C(C)C (configuration not stated)
cytotoxicity at 10 µM: -6.09%

Cc1nc(N)c2ccc(C3CCCCN3)nc2n1 (configuration not stated)
cytotoxicity at 10 µM: -0.05%

O=C(O)C1(Cc2cccc(-c3cccs3)c2)CCCNC1 (configuration not stated)
cytotoxicity at 10 µM: 4.43%

O=C(NCc1ccco1)[C@@]12CCO[C@@H]1CCN(C1CCC1)C2
cytotoxicity at 10 µM: 12.3%

CN(C)Cc1cn2c(n1)CN(CC1CCCC1)CC2
cytotoxicity at 10 µM: -149%

CN(C)CCN1CC[C@@H]2O[C@@H](COCC(=O)N3CCCC3)CC[C@@H]21
cytotoxicity at 10 µM: -1.78%

Cc1cccc(CN2C[C@H](OCc3csc(C)n3)[C@H]3COC[C@H]32)n1
cytotoxicity at 10 µM: 3.22%

Cc1cccc(CN2Cc3[nH]nc(COCCO)c3C2)n1
cytotoxicity at 10 µM: 0.442%

Cc1noc(C)c1CN1CCN(Cc2ccncc2)c2ncccc2C1
cytotoxicity at 10 µM: 5.51%

Cc1cccc(CO[C@@H]2C[C@H]3CN(c4ncccn4)CCN3C2)n1
cytotoxicity at 10 µM: 1.39%

COc1ccc(-c2ccnc(C3CCNCC3)c2)cc1
cytotoxicity at 10 µM: -41.4%

c1cn2c(n1)CN(C1CCOCC1)CC(CN1CCCC1)C2 (configuration not stated)
cytotoxicity at 10 µM: -0.123%

O=C(c1ccco1)N1CCc2ncnc(Oc3cccnc3)c2CC1
cytotoxicity at 10 µM: -2.86%

CCOC1CC2(CCN(Cc3cccn3C)CC2)C1
cytotoxicity at 10 µM: -149%

COCC(=O)N1CCc2c(nnn2C)C1COCCN1CCCC1 (configuration not stated)
cytotoxicity at 10 µM: 11.6%

Cn1cc(CN2CCC3(CCCN3Cc3cccnc3)CC2)cn1
cytotoxicity at 10 µM: 2.43%

CC(C)N(C)Cc1cncc2c1CCN(C(=O)c1ccc[nH]1)C2
cytotoxicity at 10 µM: 3.73%
